In brackets after ≈: the same amount, converted by molar mass.
Key:
Candida albicans [1] = experiment: Antifungal activity against Candida albicans; assay type: functional
[2] = Inhibition of Candida albicans beta-1,3-glucan synthase assessed as [3H]UDPG incorporation after 60 mins by scintillation counting
Summary of the method: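 C. albicans glucan synthase was incubated for 60 min at 22 °C in 50 mM HEPES pH 7.5 with 0.5 mM 3H-UDPG (6000–8000 dpm/nmol), 10% glycerol, 1.5 mg/mL BSA, 25 mM KF, 1 mM EDTA and GTP-γ-S. Enzyme was set to give 3–6 nmol incorporation. Compounds were added as threefold DMSO dilutions. The reaction was stopped with 20% TCA and chilled, and glucan was collected on GF/C filters, water-washed and scintillation counted.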

Mus musculus = experiment: Dose normalised AUC in po dosed mouse; assay type: ADME, organism-based; conditions: in vivo
[3] = Oral bioavailability in mouse; assay type: ADME, organism-based; conditions: in vivo
[4] = Clearance in po dosed mouse; assay type: ADME, organism-based; conditions: in vivo
Candida albicans [5] = experiment: Antifungal activity against Candida albicans MY1055 infected in DBA/2 mouse assessed as reduction in kidney fungal burden measured per gram of tissue at 6.25 mg/kg, po bid for 2 days post infection measured after 4 days relative to sham-treated control; assay type: functional
Summary of the method: (§1)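 DBA/2 mice were given 3.0 × 10^4 CFU of C. albicans MY1055 iv into the lateral tail vein in 0.2 mL. Dosing ip or po, bid for 2 days, began 15–30 min after challenge, with a sham-treated control for each route and diluent. At day 4, paired kidneys (4–5 mice/group) were homogenized in saline, serially diluted and plated on SD agar (35 °C, 30–48 h). Mean CFU/g was compared with sham.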

Candida albicans [6] = experiment: Antifungal activity against Candida albicans MY1055 infected in DBA/2 mouse assessed as reduction in kidney fungal burden measured per gram of tissue at 12.5 mg/kg, po bid for 2 days post infection measured after 4 days relative to sham-treated control; assay type: functional; summary of the method: as §1
Candida albicans [7] = experiment: Antifungal activity against Candida albicans MY1055 infected in DBA/2 mouse assessed as reduction in kidney fungal burden measured per gram of tissue at 25 mg/kg, po bid for 2 days post infection measured after 4 days relative to sham-treated control; assay type: functional; summary of the method: as §1
Candida albicans [8] = experiment: Antifungal activity against Candida albicans MY1055 infected in DBA/2 mouse assessed as reduction in kidney fungal burden measured per gram of tissue at 12.5 mg/kg, ip bid for 2 days post infection measured after 4 days relative to sham-treated control; assay type: functional; conditions: route intraperitoneal; summary of the method: as §1
Candida albicans [9] = experiment: Antifungal activity against Candida albicans MY1055 after 24 hrs by NCCLS microdilution method; assay type: functional; conditions: MY1055, 24 h
[10] = Inhibition of Candida albicans MY1055 beta-1,3-glucan synthase assessed as [3H]UDPG incorporation after 60 mins

Structure (SMILES) | MIC (Candida albicans [1]) | IC50 [2] | AUC/dose (Mus musculus) | bioavailability [3] | clearance [4] | deltalog10CFU (Candida albicans [5]) | deltalog10CFU (Candida albicans [6]) | deltalog10CFU (Candida albicans [7]) | deltalog10CFU (Candida albicans [8]) | MIC (Candida albicans [9]) | IC50 [10]
CC(C)[C@@H](C)[C@@]1(C)CC[C@]2(C)[C@H]3CC[C@@H]4[C@@]5(COC[C@@]4(C)[C@@H](OC[C@@H]4CCCN4C)[C@H](n4ncnc4-c4ccncc4)C5)C3=CC[C@@]2(C)[C@@H]1C(=O)O | 1 µg/mL (≈ 1.4 µM) | 0.061 µg/mL (≈ 0.0854 µM) |  |  |  |  |  |  |  |  | 
CC(C)[C@@H](C)[C@@]1(C)CC[C@]2(C)[C@H]3CC[C@@H]4[C@@]5(COC[C@@]4(C)[C@@H](OC[C@H]4CCCN4)[C@H](n4ncnc4-c4ccncc4)C5)C3=CC[C@@]2(C)[C@@H]1C(=O)O | 0.5 µg/mL (≈ 0.714 µM) | 0.022 µg/mL (≈ 0.0314 µM) | 0.03 µM·kg·h/mg | 1.7% | 16.3 mL/min/kg | -0.27 | -1.81 | -2.09 | -1.69 |  | 
CN[C@@](C)(CO[C@H]1[C@H](n2ncnc2-c2ccncc2)C[C@@]23COC[C@]1(C)[C@@H]2CC[C@H]1C3=CC[C@@]2(C)[C@H](C(=O)O)[C@@](C)([C@H](C)C(C)C)CC[C@]12C)C(C)(C)C | 0.03 µg/mL (≈ 0.0403 µM) | 0.002 µg/mL (≈ 0.00269 µM) | 0.62 µM·kg·h/mg | 42% | 16 mL/min/kg | -2.72 | -3.88 | -4.25 | -4.37 |  | 
CC(C)[C@@H](C)[C@@]1(C)CC[C@]2(C)[C@H]3CC[C@@H]4[C@@]5(COC[C@@]4(C)[C@@H](OC[C@@]4(C)CCCN4C)[C@H](n4ncnc4-c4ccncc4)C5)C3=CC[C@@]2(C)[C@@H]1C(=O)O | 0.125 µg/mL (≈ 0.172 µM) | 0.0064 µg/mL (≈ 0.00879 µM) |  |  |  | -0.9 | -1.4 | -2 | -1.8 |  | 
CC(C)[C@@H](C)[C@@]1(C)CC[C@]2(C)[C@H]3CC[C@@H]4[C@@]5(COC[C@@]4(C)[C@@H](OC[C@@H]4CCCN4)[C@H](n4ncnc4-c4ccncc4)C5)C3=CC[C@@]2(C)[C@@H]1C(=O)O | 1 µg/mL (≈ 1.43 µM) | 0.018 µg/mL (≈ 0.0257 µM) |  |  |  | -0.4 | -0.26 | -1.32 | -2.18 |  | 
CC(C)[C@@H](C)[C@@]1(C)CC[C@]2(C)[C@H]3CC[C@@H]4[C@@]5(COC[C@@]4(C)[C@@H](OC[C@@]4(C)CCCN4)[C@H](n4ncnc4-c4ccncc4)C5)C3=CC[C@@]2(C)[C@@H]1C(=O)O | 0.125 µg/mL (≈ 0.175 µM) | 0.004 µg/mL (≈ 0.0056 µM) | 0.06 µM·kg·h/mg | 4.7% | 19.2 mL/min/kg |  |  | -2.16 | -2.83 |  | 
CC(C)[C@@H](C)[C@@]1(C)CC[C@]2(C)[C@H]3CC[C@@H]4[C@@]5(COC[C@@]4(C)[C@@H](OC[C@H]4CCCN4C)[C@H](n4ncnc4-c4ccncc4)C5)C3=CC[C@@]2(C)[C@@H]1C(=O)O | 0.5 µg/mL (≈ 0.7 µM) | 0.019 µg/mL (≈ 0.0266 µM) | 0.06 µM·kg·h/mg | 23% | 13.1 mL/min/kg | -1.22 | -0.9 | -1.14 | -1.84 |  | 
CC(=O)O[C@@H]1C[C@]23C4=CC[C@@]5(C)[C@H](C(=O)O)[C@@](C)([C@H](C)C(C)C)CC[C@]5(C)[C@H]4CC[C@H]2[C@@](C)(COC3O)[C@H]1O[C@@H]1O[C@H](CO)[C@@H](O)[C@H](O)[C@H]1O (stereo not given in full) [ENFUMAFUNGIN] |  |  |  |  |  |  |  |  |  | 0.2 µg/mL (≈ 0.282 µM) | 0.05 µg/mL (≈ 0.0705 µM)

Reference: ChEMBL document CHEMBL2163260, “Synthesis and biological evaluation of antifungal derivatives of enfumafungin as orally bioavailable inhibitors of β-1,3-glucan synthase” (Bioorg Med Chem Lett, 2012)
